Measured values as given in ChEMBL document CHEMBL1155167, “Fluoroquinolone resistance in atypical pneumococci and oral streptococci: evidence of horizontal gene transfer of fluoroquinolone resistance determinants from Streptococcus pneumoniae” (2007).
Converted amounts (≈) assume the structure as drawn.

Columns and labels:
Streptococcus pneumoniae [1] = test: Antimicrobial activity against atypical Streptococcus pneumoniae L25 with parC Lys137Asn mutation by broth dilution method
Streptococcus pneumoniae [2] = test: Antimicrobial activity against atypical Streptococcus pneumoniae L27 with parC Ser52Gly, Asn91Asp, Glu135Asp mutation by broth dilution method
Streptococcus pneumoniae [3] = test: Antimicrobial activity against atypical Streptococcus pneumoniae L11 with parC Ser52Gly, Asn91Asp, Glu135Asp mutation by broth dilution method
Streptococcus oralis [4] = test: Antimicrobial activity against Streptococcus oralis ATCC 10557 with gyrA Ser114Gly, and parC Ser52Gly, Asn91Asp mutation by broth dilution method; format: functional
Procedure, shortened: (§1)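 Ciprofloxacin and levofloxacin MICs were determined by broth dilution following CLSI (formerly NCCLS) guidance. S. pneumoniae ATCC 6303 and ATCC 49619 served as control strains. Reference strains were S. mitis ATCC 49456 and S. oralis ATCC 10557. The clinical isolates came from patients at a Hong Kong teaching hospital.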

Streptococcus oralis [5] = test: Antimicrobial activity against Streptococcus oralis HK575 with gyrA Ser114Gly, Leu155Val and parC Ser52Gly, Asn91Asp, Pro140Ser mutation by broth dilution method; format: functional; procedure, shortened: as §1
Streptococcus oralis [6] = test: Antimicrobial activity against Streptococcus oralis HK232 with gyrA Ser114Gly, and parC Ser52Gly, Asn91Asp mutation by broth dilution method; format: functional; procedure, shortened: as §1
Streptococcus oralis [7] = test: Antimicrobial activity against Streptococcus oralis HK417 with gyrA Ser114Gly, and parC Ser52Gly, Asn91Asp mutation by broth dilution method; format: functional; procedure, shortened: as §1
Streptococcus oralis [8] = test: Antimicrobial activity against Streptococcus oralis HK496 with gyrA Ser114Gly, and parC Ser52Gly, Asn91Asp mutation by broth dilution method; format: functional; procedure, shortened: as §1
Streptococcus oralis [9] = test: Antimicrobial activity against Streptococcus oralis HK553 with gyrA Ser114Gly, and parC Ser52Gly, Asn91Asp mutation by broth dilution method; format: functional; procedure, shortened: as §1
Streptococcus oralis [10] = test: Antimicrobial activity against Streptococcus oralis HK62 with gyrA Ser114Gly, and parC Ser52Gly, Asn91Asp mutation by broth dilution method; format: functional; procedure, shortened: as §1
Streptococcus oralis [11] = test: Antimicrobial activity against Streptococcus oralis HK122 with gyrA Ser114Gly, and parC Ser52Gly, Asn91Asp mutation by broth dilution method; format: functional; procedure, shortened: as §1
Streptococcus oralis [12] = test: Antimicrobial activity against Streptococcus oralis HK123 with gyrA Ser114Gly, and parC Ser52Gly, Asn91Asp mutation by broth dilution method; format: functional; procedure, shortened: as §1
Streptococcus oralis [13] = test: Antimicrobial activity against Streptococcus oralis HK271 with gyrA Ser114Gly, and parC Ser52Gly, Asn91Asp mutation by broth dilution method; format: functional; procedure, shortened: as §1
Streptococcus oralis [14] = test: Antimicrobial activity against Streptococcus oralis HK300 with gyrA Ser114Gly, and parC Ser52Gly, Asn91Asp mutation by broth dilution method; format: functional; procedure, shortened: as §1
Streptococcus oralis [15] = test: Antimicrobial activity against Streptococcus oralis HK312 with gyrA Ser114Gly, and parC Ser52Gly, Asn91Asp mutation by broth dilution method; format: functional; procedure, shortened: as §1
Streptococcus oralis [16] = test: Antimicrobial activity against Streptococcus oralis HK51with gyrA Ser114Gly, and parC Ser52Gly, Asn91Asp mutation by broth dilution method; format: functional; procedure, shortened: as §1
Streptococcus oralis [17] = test: Antimicrobial activity against Streptococcus oralis HK299 with gyrA Ser114Gly, and parC Ser52Gly, Asn91Asp mutation by broth dilution method; format: functional; procedure, shortened: as §1
Streptococcus oralis [18] = test: Antimicrobial activity against Streptococcus oralis HK579 with gyrA Ser114Gly, and parC Ser52Gly, Asn91Asp mutation by broth dilution method; format: functional; procedure, shortened: as §1
Streptococcus oralis [19] = test: Antimicrobial activity against Streptococcus oralis HK587 with gyrA Ser114Gly, and parC Ser52Gly, Asn91Asp mutation by broth dilution method; format: functional; procedure, shortened: as §1
Streptococcus oralis [20] = test: Antimicrobial activity against Streptococcus oralis HK386 with gyrA Ser114Gly, and parC Ser52Gly, Asn91Asp mutation by broth dilution method; format: functional; procedure, shortened: as §1
Streptococcus oralis [21] = test: Antimicrobial activity against Streptococcus oralis HK619 with gyrA Ser114Gly, and parC Ser52Gly, Asn91Asp mutation by broth dilution method; format: functional; procedure, shortened: as §1
Streptococcus oralis [22] = test: Antimicrobial activity against Streptococcus oralis HK816 with gyrA Ser81Leu, Ser114Gly and parC Ser52Gly, Ser79Tyr, Asn91Asp mutation by broth dilution method; format: functional; procedure, shortened: as §1
Streptococcus oralis [23] = test: Antimicrobial activity against Streptococcus oralis HK754 with gyrA Ser81Leu, Ser114Gly, gyrB Ser494Thr, parC Ser52Gly, Asp83Tyr, Asn91Asp and parE Arg447Ser mutation by broth dilution method; format: functional; procedure, shortened: as §1
Streptococcus mitis [24] = test: Antimicrobial activity against Streptococcus mitis ATCC 49456 with gyrA Ser114Gly, and parC Ser52Gly, Asn91Asp, Glu135Asp mutation by broth dilution method; format: functional; procedure, shortened: as §1
Streptococcus mitis [25] = test: Antimicrobial activity against Streptococcus mitis HK260 with gyrA Ser114Gly, and parC Ser52Gly, Asn91Asp mutation by broth dilution method; format: functional; procedure, shortened: as §1
Streptococcus mitis [26] = test: Antimicrobial activity against Streptococcus mitis HK141 with gyrA Ser114Gly, and parC Ser52Gly, Asn91Asp mutation by broth dilution method; format: functional; procedure, shortened: as §1
Streptococcus mitis [27] = test: Antimicrobial activity against Streptococcus mitis HK188 with gyrA Ser114Gly, and parC Ser52Gly, Asn91Asp, Glu135Asp mutation by broth dilution method; format: functional; procedure, shortened: as §1
Streptococcus mitis [28] = test: Antimicrobial activity against Streptococcus mitis HK651 with gyrA Ser114Gly, and parC Ser52Gly, Asn91Asp mutation by broth dilution method; format: functional; procedure, shortened: as §1
Streptococcus mitis [29] = test: Antimicrobial activity against Streptococcus mitis HK137453 with gyrA Ser114Gly, and parC Ser52Gly, Asn91Asp mutation by broth dilution method; format: functional; procedure, shortened: as §1

**Q.** With `O=C(O)c1cn(C2CC2)c2cc(N3CCNCC3)c(F)cc2c1=O` [CIPROFLOXACIN] as the compound, how does the MIC (Streptococcus pneumoniae [1]) read?
**A.** 4 mg/L (≈ 12.1 µM)

**Q.** And the MIC (Streptococcus pneumoniae [2])?
**A.** 4 mg/L (≈ 12.1 µM)

**Q.** And the MIC (Streptococcus pneumoniae [3])?
**A.** 8 mg/L (≈ 24.1 µM)

**Q.** What about the MIC (Streptococcus oralis [4]) of the same compound?
**A.** 2 mg/L (≈ 6.04 µM)

**Q.** What about the MIC (Streptococcus oralis [5]) of the same compound?
**A.** 1 mg/L (≈ 3.02 µM)

**Q.** What about the MIC (Streptococcus oralis [6]) of the same compound?
**A.** 2 mg/L (≈ 6.04 µM)

**Q.** What about the MIC (Streptococcus oralis [7]) of the same compound?
**A.** 2 mg/L (≈ 6.04 µM)

**Q.** What about the MIC (Streptococcus oralis [8]) of the same compound?
**A.** 2 mg/L (≈ 6.04 µM)

**Q.** And the MIC (Streptococcus oralis [9])?
**A.** 2 mg/L (≈ 6.04 µM)

**Q.** What about the MIC (Streptococcus oralis [10]) of the same compound?
**A.** 4 mg/L (≈ 12.1 µM)

**Q.** And the MIC (Streptococcus oralis [11])?
**A.** 4 mg/L (≈ 12.1 µM)

**Q.** And the MIC (Streptococcus oralis [12])?
**A.** 4 mg/L (≈ 12.1 µM)

**Q.** And the MIC (Streptococcus oralis [13])?
**A.** 4 mg/L (≈ 12.1 µM)

**Q.** And the MIC (Streptococcus oralis [14])?
**A.** 4 mg/L (≈ 12.1 µM)

**Q.** What about the MIC (Streptococcus oralis [15]) of the same compound?
**A.** 4 mg/L (≈ 12.1 µM)

**Q.** And the MIC (Streptococcus oralis [16])?
**A.** 4 mg/L (≈ 12.1 µM)

**Q.** And the MIC (Streptococcus oralis [17])?
**A.** 4 mg/L (≈ 12.1 µM)

**Q.** And the MIC (Streptococcus oralis [18])?
**A.** 4 mg/L (≈ 12.1 µM)

**Q.** And the MIC (Streptococcus oralis [19])?
**A.** 4 mg/L (≈ 12.1 µM)

**Q.** And the MIC (Streptococcus oralis [20])?
**A.** 4 mg/L (≈ 12.1 µM)

**Q.** What about the MIC (Streptococcus oralis [21]) of the same compound?
**A.** 4 mg/L (≈ 12.1 µM)

**Q.** And the MIC (Streptococcus oralis [22])?
**A.** 32 mg/L (≈ 96.6 µM)

**Q.** And the MIC (Streptococcus oralis [23])?
**A.** 128 mg/L (≈ 386 µM)

**Q.** And the MIC (Streptococcus mitis [24])?
**A.** 1 mg/L (≈ 3.02 µM)

**Q.** What about the MIC (Streptococcus mitis [25]) of the same compound?
**A.** < 0.5 mg/L

**Q.** And the MIC (Streptococcus mitis [26])?
**A.** 1 mg/L (≈ 3.02 µM)

**Q.** What about the MIC (Streptococcus mitis [27]) of the same compound?
**A.** 1 mg/L (≈ 3.02 µM)

**Q.** And the MIC (Streptococcus mitis [28])?
**A.** 1 mg/L (≈ 3.02 µM)

**Q.** And the MIC (Streptococcus mitis [29])?
**A.** 2 mg/L (≈ 6.04 µM)
